Laboratory results published in PMC3806897 (ACS chemical biology, 2013).

Tests used:
MAGL [1] = experiment: In vivo competitive ABPP of brain proteomes from treated mice; parameters: species or system mouse
In short: (§1)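 C57Bl/6J mice received test compound by oral gavage in PEG300 (1.0–40 mg•kg-1). At 4 h they were anesthetized with isoflurane, killed by cervical dislocation, and tissues were flash-frozen. Brain membrane proteomes were labeled with FP-Rh for 30 min at room temperature, quenched in reducing SDS loading buffer, separated on 10% SDS-PAGE and scanned for in-gel fluorescence.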

MAGL [2] = experiment: In vitro click chemistry; assay type: biochemical, mouse; settings: CC-ABPP with Rh-N3, 30 min, 37 °C
In short: (§2)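 Brain membrane proteome from naïve mice (1.0 mg/mL) was treated with varying concentrations of alkyne carbamate probe for 30 min at 37 °C. A premixed click mixture was added immediately: CuSO4 (50 mM stock), TBTA (1.7 mM stock), freshly prepared TCEP (50 mM stock) and Rh-N3 (1.25 mM stock). Reactions ran 1 h at room temperature, were diluted with SDS loading buffer, and were read by SDS-PAGE in-gel fluorescence.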

mouse brain proteome [3] = experiment: In vitro CC-ABPP, background proteome reactivity; assay type: biochemical
In short: as §2

mouse brain proteome [4] = experiment: In vivo CC-ABPP of brain proteomes, off-target labeling; settings: entire tested dose range 1-40 mg•kg^–1 p.o.
MAGL [5] = biological target: T1, MAGL (Mus musculus, UniProt O35678); experiment: In vivo competitive ABPP of liver proteomes; settings: oral, 1-40 mg•kg^–1, 4 h
T1 sequence (O35678 1-303): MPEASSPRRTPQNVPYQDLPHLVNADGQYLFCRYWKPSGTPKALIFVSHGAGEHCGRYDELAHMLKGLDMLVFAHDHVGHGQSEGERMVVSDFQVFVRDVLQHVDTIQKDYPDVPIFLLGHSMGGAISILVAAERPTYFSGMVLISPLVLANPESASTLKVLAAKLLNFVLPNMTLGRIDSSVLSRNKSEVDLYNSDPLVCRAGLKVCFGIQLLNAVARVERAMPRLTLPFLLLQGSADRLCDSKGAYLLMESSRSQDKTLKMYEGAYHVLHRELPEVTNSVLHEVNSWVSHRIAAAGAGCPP
In short: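 Mice were gavaged orally with test compound in PEG300 (1.0–40 mg•kg-1). After 4 h, animals were killed under isoflurane and livers flash-frozen. Liver membrane proteomes were labeled with FP-Rh for 30 min at room temperature, quenched with reducing SDS loading buffer, resolved on 10% SDS-PAGE and read by in-gel fluorescence scanning.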

brain serine hydrolases = experiment: In vivo competitive ABPP of brain proteomes, off-target profile; parameters: species or system mouse; settings: oral, 1-40 mg•kg^–1, 4 h
In short: as §1

MAGL [6] = biological target: T1, MAGL; experiment: In vitro competitive ABPP with FP-Rh in mouse brain proteome; assay type: biochemical; settings: JW842 vs JW843, JW651 vs JW814; MJN110 vs all carbamates
In short: (§3)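 Mouse brain membrane proteome (1.0 mg/mL) was preincubated with DMSO or test compound (1–100,000 nM) for 30 min at 37 °C. FP-Rh (50 μM stock in DMSO) was added for another 30 min at room temperature, and reactions were quenched with SDS loading buffer. After SDS-PAGE, MAGL, ABHD6 and FAAH activities were quantified from in-gel fluorescent band intensities, from which IC50 values were calculated.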

ABHD6 [7] = biological target: T2, ABHD6 (Mus musculus, UniProt Q8R2Y0); experiment: as above; assay type: biochemical; settings: for relative ABHD6 inhibitory potency: JW842 vs JW843, JW651 vs JW814, MJN110 vs all carbamates
T2 sequence (Q8R2Y0 1-336): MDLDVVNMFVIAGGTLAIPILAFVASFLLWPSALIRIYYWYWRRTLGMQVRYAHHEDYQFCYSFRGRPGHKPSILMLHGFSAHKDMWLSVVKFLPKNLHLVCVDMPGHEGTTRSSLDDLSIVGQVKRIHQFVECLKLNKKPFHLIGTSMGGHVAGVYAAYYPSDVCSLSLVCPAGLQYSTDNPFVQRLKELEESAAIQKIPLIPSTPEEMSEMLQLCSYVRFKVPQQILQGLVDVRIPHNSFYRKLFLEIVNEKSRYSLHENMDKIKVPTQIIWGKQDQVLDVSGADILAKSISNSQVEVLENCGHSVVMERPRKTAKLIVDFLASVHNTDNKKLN
In short: as §3

[8] = system: other brain serine hydrolases; experiment: In vitro competitive ABPP with FP-Rh, off-target profile; assay type: biochemical, mouse
In short: as §3

FAAH [9] = biological target: T3, FAAH (Mus musculus, UniProt O08914); experiment: In vitro competitive ABPP with FP-Rh in mouse brain proteome; assay type: biochemical; settings: 30 min, 37 °C
T3 sequence (O08914 1-579): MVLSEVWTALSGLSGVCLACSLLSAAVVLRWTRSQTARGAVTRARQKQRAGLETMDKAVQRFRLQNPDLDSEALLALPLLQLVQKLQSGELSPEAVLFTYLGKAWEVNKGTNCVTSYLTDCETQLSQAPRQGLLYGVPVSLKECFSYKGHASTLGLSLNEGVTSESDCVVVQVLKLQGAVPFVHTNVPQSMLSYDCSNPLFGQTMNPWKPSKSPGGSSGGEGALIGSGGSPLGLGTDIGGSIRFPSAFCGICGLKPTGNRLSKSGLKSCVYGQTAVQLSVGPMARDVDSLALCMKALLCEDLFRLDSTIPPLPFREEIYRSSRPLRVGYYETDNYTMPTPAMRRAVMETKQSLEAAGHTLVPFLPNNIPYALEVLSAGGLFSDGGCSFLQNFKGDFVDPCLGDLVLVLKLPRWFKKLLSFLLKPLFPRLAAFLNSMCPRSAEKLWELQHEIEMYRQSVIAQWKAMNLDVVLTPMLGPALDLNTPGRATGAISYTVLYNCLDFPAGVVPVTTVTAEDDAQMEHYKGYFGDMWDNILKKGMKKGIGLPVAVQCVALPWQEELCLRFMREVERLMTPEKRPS
In short: as §3

FAAH [10] = biological target: T3, FAAH; experiment: In vivo competitive ABPP of brain proteomes from treated mice; settings: oral, 4 h
In short: as §1

FAAH [11] = biological target: T3, FAAH; experiment: In vitro CC-ABPP of mouse brain proteomes; assay type: biochemical
In short: as §2

carboxylesterases (CESs) = experiment: In vivo CC-ABPP of liver proteomes; parameters: species or system mouse; settings: oral, 1-40 mg•kg^–1, 4 h
In short: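 Mice received oral alkyne carbamate probe in PEG300 (1–40 mg•kg-1) for 4 h before livers were harvested and flash-frozen. Liver membrane proteome, with the soluble fraction removed, was diluted to 1.0 mg/mL. It was clicked to Rh-N3 with premixed CuSO4, TBTA and fresh TCEP for 1 h at room temperature, then diluted in SDS loading buffer and resolved by SDS-PAGE for in-gel fluorescence.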

ABHD6 [12] = biological target: T2, ABHD6; experiment: In vivo competitive ABPP of brain proteomes from treated mice; settings: 40 mg•kg^-1 p.o., 4 h
In short: as §1

[13] = system: brain lipid levels (2-AG, AA, AEA); experiment: Brain lipid levels in treated mice; assay type: in vivo, mouse; settings: JW651-treated mice, p.o., 4 h
In short: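 C57Bl/6J mice were dosed by oral gavage in PEG300 (1.0–40 mg•kg-1). After 4 h they were anesthetized with isoflurane and killed by cervical dislocation. Brains were harvested and flash-frozen in liquid N2. Lipids were measured by LC/MS against commercial standards.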

C#Cc1ccc(C(c2ccc(Cl)cc2)N2CCN(C(=O)ON3C(=O)CCC3=O)CC2)cc1 (stereo not shown) [MJN110yne]
lowest dose substantially inhibiting MAGL in the brain (MAGL [1]; oral, 1-40 mg•kg^–1, 4 h): 5.0 mg•kg^–1 | lowest probe concentration detecting MAGL reactivity (MAGL [2]): 10 nM | probe concentration at which background proteome reactivity became apparent (mouse brain proteome [3]; CC-ABPP with Rh-N3, more dramatic at 100 μM): 10 µM | degree of background proteome reactivity (mouse brain proteome [3]; CC-ABPP, concentrations up to 100 μM): highest degree of background proteome reactivity | broader background proteome labeling in vivo (mouse brain proteome [4]): did not reveal broader background proteome labeling | inactivation of MAGL in liver (MAGL [5]): potent inactivation | only detectable off-target activity in brain in vivo (brain serine hydrolases): ABHD6

O=C(ON1C(=O)CCC1=O)N1CCN(C(c2ccc(Cl)cc2)c2ccc(Cl)cc2)CC1 [MJN110]
relative MAGL inhibitory potency (MAGL [6]): highest | relative ABHD6 inhibitory potency (ABHD6 [7]): highest | other off-targets observed ([8]; below 100 μM): LYPLA1/2 being the only other off-targets

C#Cc1ccc(C(c2ccc(Cl)cc2)N2CCN(C(=O)Oc3ccc([N+](=O)[O-])cc3)CC2)cc1 (stereo not shown) [JW842yne]
change in inhibitory activity against FAAH on exchange of chloro for alkyne (FAAH [9]): slight increase | relative activity on MAGL in the brain in vivo (MAGL [1]; oral, 1-40 mg•kg^–1, 4 h, vs JW651yne and MJN110yne): less active | dose producing strong inhibition of FAAH in brain (FAAH [10]): ≥ 10 mg•kg^–1 | cross-reactivity with FAAH (FAAH [11]): some cross-reactivity | CES labeling in liver (carboxylesterases (CESs)): strongest CES labeling profile

O=C(OC(C(F)(F)F)C(F)(F)F)N1CCN(C(c2ccc(Cl)cc2)c2ccc(Cl)cc2)CC1 [JW651]
blockade of ABHD6 (ABHD6 [7]; at 10 μM): partial blockade | cross-reactivity with other brain serine hydrolases off-targets ([8]; up to 10 μM): did not exhibit cross-reactivity | detectable off-targets ([8]; up to 100 μM JW651, membrane fraction of mouse brain proteome): ABHD6 being the only detectable off-target | lowest dose giving near complete / complete inhibition of MAGL in brain (MAGL [1]; C57Bl/6J mice, oral gavage 1.0 to 40 mg•kg^-1, 4 h): 5 mg/kg | inhibition of ABHD6 in brain (ABHD6 [12]): partial inhibition | brain levels of N-arachidonoylethanolamide (AEA) [13]: unaffected | brain levels of arachidonic acid (AA) [13]: concomitant reductions | elevation of brain levels of 2-AG [13]: 10 fold

O=C(Oc1ccc([N+](=O)[O-])cc1)N1CCN(C(c2ccc(Cl)cc2)c2ccc(Cl)cc2)CC1 [JW842]
relative MAGL inhibitory potency (MAGL [6]): much greater potency | relative ABHD6 inhibitory potency (ABHD6 [7]): much greater potency
